From ChEMBL document CHEMBL4665801, “Pyrazole-Based Lactate Dehydrogenase Inhibitors with Optimized Cell Activity and Pharmacokinetic Properties” (J Med Chem, 2020)
pIC50: −log10 of the molar value. Active and inactive are the calls of the source. The rule behind the calls is not given here.

Tests used:
Sus scrofa = organism: Sus scrofa; experiment: Inhibition of porcine heart MDH using malic acid as substrate preincubated for 10 mins followed by substrate addition and measured after 5 mins by resazurin based fluorescence based assay; conditions: time 15.0 min
[1] = biological target: T1, L-lactate dehydrogenase A chain (Homo sapiens, UniProt P00338); experiment: Inhibition of GS[HiBiT]GS-tagged LDHA (unknown origin) expressed in HEK-293T cells measured after 1 hr by […]; assay type: cell-based
Outline: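 HEK293T cells were transiently transfected for 24 h with CMV-driven LDHA carrying a C-terminal GS[HiBiT]GS tag, then reseeded at 2500 cells/well in DPBS with Ca/Mg and 1 g/L glucose. […] Cells were lysed with NP40, and 11S (100 nM final) plus furimazine was added.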

[2] = biological target: L-lactate dehydrogenase B chain (Homo sapiens) (UniProt P07195); experiment: Inhibition of recombinant human LDHB using sodium pyruvate as substrate preincubated for 5 mins followed by diaphorase/resazurin addition and measured after 20 mins by fluorescence based assay
[3] = biological target: T1, L-lactate dehydrogenase A chain; experiment: Inhibition of LDHA in human MIA PaCa-2 cells assessed as decrease in lactate production incubated for 2 hrs by lactate oxidase-coupled fluorescence based assay; assay type: cell-based
[4] = biological target: T1, L-lactate dehydrogenase A chain; experiment: Inhibition of LDHA in human A673 cells assessed as decrease in lactate production incubated for 2 hrs by lactate oxidase-coupled fluorescence based assay; assay type: cell-based
MIA PaCa-2 = experiment: Cytotoxicity against human MIA PaCa-2 cells assessed as reduction in cell viability after 48 hrs by CellTiter-Glo assay; assay type: functional, cell-based; conditions: MIA PaCa-2, 48 h
A673 = experiment: Cytotoxicity against human A673 cells assessed as reduction in cell viability after 48 hrs by CellTiter-Glo assay; assay type: functional, cell-based; conditions: A673, 48 h
[5] = biological target: T1, L-lactate dehydrogenase A chain; experiment: Inhibition of recombinant human LDHA using sodium pyruvate as substrate preincubated for 5 mins followed by diaphorase/resazurin addition and measured after 20 mins by fluorescence based assay

Chain of L-lactate dehydrogenase B chain (Homo sapiens) (P07195 2-334 limits assumed): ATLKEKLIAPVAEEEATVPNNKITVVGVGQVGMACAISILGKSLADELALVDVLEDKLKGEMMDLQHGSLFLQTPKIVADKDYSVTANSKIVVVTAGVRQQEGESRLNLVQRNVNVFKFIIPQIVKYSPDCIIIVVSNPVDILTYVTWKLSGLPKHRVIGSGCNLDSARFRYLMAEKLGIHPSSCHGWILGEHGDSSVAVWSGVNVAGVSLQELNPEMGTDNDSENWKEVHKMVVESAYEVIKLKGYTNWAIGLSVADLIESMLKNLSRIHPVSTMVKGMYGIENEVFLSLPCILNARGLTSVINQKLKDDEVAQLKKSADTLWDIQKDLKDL

SMILES | inhibition (Sus scrofa) | pIC50 [1] | inhibition [2] | pIC50 [3] | pIC50 [4] | pIC50 [5] | pIC50 (MIA PaCa-2) | pIC50 (A673) | pIC50 ([4]; a673)
Cc1cc(C#Cc2cccc(-c3nn(-c4nc(C(=O)O)cs4)c(CCC4CC4)c3Cc3ccc(S(N)(=O)=O)c(F)c3)c2)c(C)s1 | inactive | 6.52 | Active | 6.73 | 6.79 | 6.31 | 6.40 | 6.40 | 
NS(=O)(=O)c1ccc(Cc2c(-c3cccc(-c4ccccc4)c3)nn(-c3nc(C(=O)O)cs3)c2CC2CC2)cc1F | inactive | 6.82 | Active | 6.06 | 6.21 | 7.60 | 5.47 | 5.94 | 
Cc1ncc(C#Cc2cccc(-c3nn(-c4nc(C(=O)O)cs4)c(CCC4CC4)c3Cc3ccc(S(N)(=O)=O)c(F)c3)c2)s1 | inactive | 4.75 | Active | 6.48 | 6.36 | 7.62 | 6.66 | 6.66 | 
NS(=O)(=O)c1ccc(Cc2c(-c3ccc(F)c(-c4ccccc4)c3)nn(-c3nc(C(=O)O)cs3)c2CC2CC2)cc1 | inactive | 6.40 | Active | 5.91 | 6.08 | 7.64 | 5.07 | 5.58 | 
NS(=O)(=O)c1ccc(Cc2c(-c3cccc(C#Cc4ccc(C5CCC5)s4)c3)nn(-c3nc(C(=O)O)cs3)c2CC2CC2)cc1F | inactive | 6.57 | Active | 6.31 | 6.48 | 6.77 | 6.04 |  | 
NS(=O)(=O)c1ccc(Cc2c(-c3ccc(F)c(C#CC4CCOC4)c3)nn(-c3nc(C(=O)O)cs3)c2CC2CC2)cc1F (stereo not given) | inactive | 7.05 | Active | 6.08 |  | 8.15 |  | 6.01 | 5.90
CC(C)(C)C#Cc1cc(-c2nn(-c3nc(C(=O)O)cs3)c(CC3CC3)c2Cc2ccc(S(N)(=O)=O)c(F)c2)ccc1F | inactive | 7.12 | Active | 6.86 | 6.85 | 7.80 | 6.07 | 6.03 | 
CC#Cc1cccc(-c2nn(-c3nc(C(=O)O)cs3)c(CC3CC3)c2Cc2ccc(S(N)(=O)=O)c(F)c2)c1 | inactive | 6.82 | Active | 6.28 | 6.15 | 8.05 | 6.21 |  | 
NS(=O)(=O)c1ccc(Cc2c(-c3cccc(-c4ccccc4)c3)nn(-c3nc(C(=O)O)cs3)c2CC2CC2(F)F)cc1 (stereo not given) | inactive | 6.30 | Active | 5.76 | 5.85 | 7.60 | 4.97 | 5.33 | 
CC(C)(C)c1ccc(C#Cc2cc(-c3nn(-c4nc(C(=O)O)cs4)c(CC4CC4)c3Cc3ccc(S(N)(=O)=O)c(F)c3)ccc2F)s1 | inactive | 4.97 | Active | 6.29 | 6.28 | 6.15 | 6.18 |  | 
NS(=O)(=O)c1ccc(Cc2c(-c3ccc(F)c(C#CC4CCNCC4)c3)nn(-c3nc(C(=O)O)cs3)c2CC2CC2)cc1F | inactive | 5.59 | Active | 5.05 | 4.91 | 7.82 | 4.76 |  | 
NS(=O)(=O)c1ccc(Cc2c(-c3cccc(-c4ccccc4)c3)nn(-c3nc(C(=O)O)cs3)c2CC2CC2)c(F)c1 | inactive |  | Active | 5.19 | 5.35 | 6.64 | 5.24 | 4.94 | 
Cn1cncc1C#Cc1cc(-c2nn(-c3nc(C(=O)O)cs3)c(CC3CC3)c2Cc2ccc(S(N)(=O)=O)c(F)c2)ccc1F | inactive | 6.52 | Active | 5.97 | 5.80 | 8.10 | 5.86 |  | 
NS(=O)(=O)c1ccc(Cc2c(-c3ccc(F)c(C#CCN4CCOCC4)c3)nn(-c3nc(C(=O)O)cs3)c2CC2CC2)cc1F | inactive | 5.30 | Active | 4.72 | 4.81 | 6.97 |  | 5.23 | 
NS(=O)(=O)c1ccc(Cc2c(-c3ccc(F)c(C#CCN4CCCC4)c3)nn(-c3nc(C(=O)O)cs3)c2CC2CC2)cc1F | inactive | 6.57 | Active | 6.00 | 5.96 | 8.10 |  |  | 
NS(=O)(=O)c1ccc(Cc2c(-c3cccc(C#Cc4ccc(C5CCC5)s4)c3)nn(-c3nc(C(=O)O)cs3)c2CCC2CC2)cc1F | inactive | 6.52 | Active | 6.42 | 6.24 | 6.20 |  | 6.24 | 

Further compounds by rising pIC50 [1], results first:

inhibition (Sus scrofa) | pIC50 [1] | inhibition [2] | pIC50 [3] | pIC50 [4] | pIC50 [5] | SMILES | pIC50 (MIA PaCa-2) | pIC50 (A673) | pIC50 ([4]; a673)
inactive | 6.70 | Active | 6.66 | 6.46 | 6.86 | Cc1cc(C)c(C#Cc2cccc(-c3nn(-c4nc(C(=O)O)cs4)c(CC4CC4)c3Cc3ccc(S(N)(=O)=O)c(F)c3)c2)s1 | 6.27 | 6.28 | 
inactive | 6.72 | Active | 6.41 | 6.36 | 6.51 | NS(=O)(=O)c1ccc(Cc2c(-c3cccc(C#Cc4ccc(C5CC5)s4)c3)nn(-c3nc(C(=O)O)cs3)c2CCC2CC2)cc1F | 6.58 |  | 
inactive | 6.85 | Active | 6.23 | 6.33 | 7.64 | NS(=O)(=O)c1ccc(Cc2c(-c3ccc(F)c(-c4ccccc4)c3)nn(-c3nc(C(=O)O)cs3)c2CC2CC2)cc1F | 5.47 | 5.87 | 
inactive | 6.87 | Active | 6.64 | 6.49 | 7.82 | NS(=O)(=O)c1ccc(Cc2c(-c3ccc(F)c(/C=C/C4CC4)c3)nn(-c3nc(C(=O)O)cs3)c2CC2CC2)cc1F | 6.08 | 6.08 | 
inactive | 6.92 | Active | 6.28 | 6.11 | 8.10 | COCC#Cc1cc(-c2nn(-c3nc(C(=O)O)cs3)c(CC3CC3)c2Cc2ccc(S(N)(=O)=O)c(F)c2)ccc1F | 5.96 | 5.91 | 
inactive | 6.92 | Active | 6.38 | 6.41 | 7.00 | Cc1ccsc1C#Cc1cccc(-c2nn(-c3nc(C(=O)O)cs3)c(CC3CC3)c2Cc2ccc(S(N)(=O)=O)c(F)c2)c1 | 6.34 |  | 
inactive | 6.92 | Active | 6.35 | 6.28 | 7.92 | Cc1cnc(C#Cc2cccc(-c3nn(-c4nc(C(=O)O)cs4)c(CC4CC4)c3Cc3ccc(S(N)(=O)=O)c(F)c3)c2)o1 | 6.17 |  | 
inactive | 6.95 | Active | 6.39 | 6.66 | 6.78 | NS(=O)(=O)c1ccc(Cc2c(-c3cccc(C#Cc4ccc(Cl)s4)c3)nn(-c3nc(C(=O)O)cs3)c2CC2CC2)cc1F | 6.25 | 6.34 | 
inactive | 7.02 | Active | 6.18 | 6.31 | 7.06 | Cc1cc(C#Cc2cccc(-c3nn(-c4nc(C(=O)O)cs4)c(CC4CC4)c3Cc3ccc(S(N)(=O)=O)c(F)c3)c2)cs1 | 6.48 | 6.44 | 
inactive | 7.05 | Active | 6.31 | 6.28 | 7.77 | Cc1cnc(C#Cc2cccc(-c3nn(-c4nc(C(=O)O)cs4)c(CC4CC4)c3Cc3ccc(S(N)(=O)=O)c(F)c3)c2)s1 | 6.44 | 6.51 | 
inactive | 7.05 | Active | 6.55 | 6.53 | 7.33 | NS(=O)(=O)c1ccc(Cc2c(-c3cccc(C#CC4CCCC4)c3)nn(-c3nc(C(=O)O)cs3)c2CC2CC2)cc1F | 6.42 | 6.38 | 
inactive | 7.42 | Active | 6.14 | 6.15 | 7.37 | Cc1ncc(C#Cc2cccc(-c3nn(-c4nc(C(=O)O)cs4)c(CC4CC4)c3Cc3ccc(S(N)(=O)=O)c(F)c3)c2)s1 | 6.19 | 6.27 | 
